Calls of active or inactive are those of the source. The calls are words filed in the database; no cut-off is given here. Where only a bound is given, the exact number is not on record here.

The subject of data set [1] is Human immunodeficiency virus 1. The experiment in a line: Antiviral activity against CCR5-dependent HIV1 clade B isolate QH0692 infected in human TZM-bl cells assessed as reduction in virus infection incubated for 48 hrs by luciferase reporter gene based viral neutralization assay. The following applies: Human immunodeficiency virus 1, clade B isolate QH0692, TZM-bl. The class given is functional. The essentials: (§1)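 Env-pseudotyped viruses made in 293T cells by proviral DNA transfection and titred by luciferase in TZM-bl cells. 200 TCID50 of virus preincubated 1 h at 37 °C with serially diluted compound (10 to 0.001 μM) in D-MEM/10% FBS. 10^4 TZM-bl cells per well with 15 μg/mL DEAE-dextran were then added, 37 °C, 48 h and 72 h. Four replicates per point. Luciferase read-out.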
(Reporter assays use an easily measured gene product as a stand-in for the process of interest.)

Data set [2] concerns Human immunodeficiency virus 1. The data set can be described thus: Antiviral activity against CXCR4-dependent HIV1 HXB2 infected in human TZM-bl cells assessed as reduction in virus infection incubated for 72 hrs by luciferase reporter gene based viral neutralization assay. The class given is functional, organism-based. The essentials: (§2)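 Single-round infection of TZM-bl cells with env-pseudotyped virus at 200 TCID50, preincubated 1 h at 37 °C with serial compound dilutions (10 to 0.001 μM) in D-MEM with 10% FBS. TZM-bl cells (10^4/well) carrying 15 μg/mL DEAE-dextran were then added and cultured 48 and 72 h at 37 °C, 5% CO2. Luciferase RLU were read in four replicates per point. IC90 was the 90% RLU drop versus virus-only wells, minus cell-only background.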

The subject of data set [3] is Human immunodeficiency virus 1. The data set can be described thus: Antiviral activity against CCR5-dependent HIV1 clade B isolate 6535 infected in human TZM-bl cells assessed as reduction in virus infection incubated for 48 hrs by luciferase reporter gene based viral neutralization assay. The following applies: Human immunodeficiency virus 1, clade B isolate 6535, TZM-bl. The class given is functional. The essentials:
as §1

The test system of data set [4] is Human immunodeficiency virus 1. The experiment in a line: Antiviral activity against CCR5-dependent HIV1 cladC isolate ZM214 infected in human TZM-bl cells assessed as reduction in virus infection incubated for 72 hrs by luciferase reporter gene based viral neutralization assay. The format is functional, organism-based. The gist of the method: as §2
Data set [5] concerns Human immunodeficiency virus 1. The data set can be described thus: Antiviral activity against CCR5-dependent HIV1 cladC isolate ZM214 infected in human TZM-bl cells assessed as reduction in virus infection incubated for 48 hrs by luciferase reporter gene based viral neutralization assay. The following applies: Human immunodeficiency virus 1, cladC isolate ZM214, TZM-bl. The format is functional. The essentials:
as §1

The test system of data set [6] is Human immunodeficiency virus 1. The data set can be described thus: Antiviral activity against CCR5-dependent HIV1 SF162 infected in human TZM-bl cells assessed as reduction in virus infection incubated for 72 hrs by luciferase reporter gene based viral neutralization assay. The class given is functional, organism-based. The gist of the method:
as §2

The subject of data set [7] is Human immunodeficiency virus 1. The data set can be described thus: Antiviral activity against CCR5-dependent HIV1 clade B isolate AC10 infected in human TZM-bl cells assessed as reduction in virus infection incubated for 48 hrs by luciferase reporter gene based viral neutralization assay. The class given is functional. The following applies: Human immunodeficiency virus 1, clade B isolate AC10, 48 h. The essentials:
as §1

Data set [8] deals with Human immunodeficiency virus 1. The experiment in a line: Antiviral activity against CCR5-dependent HIV1 SF162 infected in human TZM-bl cells assessed as reduction in virus infection incubated for 48 hrs by luciferase reporter gene based viral neutralization assay. The class given is functional. The settings on record: Human immunodeficiency virus 1, SF162, TZM-bl. The essentials: as §1

Data set [9] has as its system Vesicular stomatitis virus. The data set can be described thus: Antiviral activity against VSV G SVA.MLV#922 infected in human TZM-bl cells assessed as reduction in virus infection incubated for 48 hrs by luciferase reporter gene based viral neutralization assay. The class given is functional. The settings on record: G SVA.MLV#922, TZM-bl. The essentials: as §1
Data set [10] has as its system Human immunodeficiency virus 1. The data set can be described thus: Antiviral activity against CCR5-dependent HIV1 clade B isolate PVO infected in human TZM-bl cells assessed as reduction in virus infection incubated for 48 hrs by luciferase reporter gene based viral neutralization assay. The class given is functional. The following applies: Human immunodeficiency virus 1, clade B isolate PVO. The essentials: as §1

Data set [11] relates to TZM. The experiment in a line: Toxicity in human TZM-bl cells assessed as reduction in cell proliferation at 10 uM incubated for 72 hrs by trypan blue staining based assay.
In data set [12] the test system is Human immunodeficiency virus 1. The data set can be described thus: Antiviral activity against CCR5-dependent HIV1 clade B isolate PVO infected in human TZM-bl cells assessed as reduction in virus infection incubated for 72 hrs by luciferase reporter gene based viral neutralization assay. The class given is functional, organism-based. The essentials: as §2
Data set [13] concerns Vesicular stomatitis virus. The data set can be described thus: Antiviral activity against VSV G SVA.MLV#922 infected in human TZM-bl cells assessed as reduction in virus infection incubated for 72 hrs by luciferase reporter gene based viral neutralization assay. The class given is functional, organism-based. The gist of the method:
as §1

Data set [14] deals with Human immunodeficiency virus 1. The experiment in a line: Antiviral activity against CCR5-dependent HIV1 clade B isolate AC10 infected in human TZM-bl cells assessed as reduction in virus infection incubated for 72 hrs by luciferase reporter gene based viral neutralization assay. The format is functional, organism-based. The essentials:
as §2

For data set [15], the system named is TZM. The data set can be described thus: Toxicity in human TZM-bl cells assessed as reduction in cell proliferation at 10 uM incubated for 48 hrs by trypan blue staining based assay.
Data set [16] has as its system Human immunodeficiency virus 1. The experiment in a line: Antiviral activity against CXCR4-dependent HIV1 HXB2 infected in human TZM-bl cells assessed as reduction in virus infection incubated for 48 hrs by luciferase reporter gene based viral neutralization assay. The class given is functional. The settings on record: Human immunodeficiency virus 1, HXB2, TZM-bl. The essentials:
as §1

The test system of data set [17] is Human immunodeficiency virus 1. The data set can be described thus: Antiviral activity against CCR5-dependent HIV1 clade B isolate 6535 infected in human TZM-bl cells assessed as reduction in virus infection incubated for 72 hrs by luciferase reporter gene based viral neutralization assay. The class given is functional, organism-based. The gist of the method: as §2

In data set [18] the test system is Human immunodeficiency virus 1. The data set can be described thus: Antiviral activity against CCR5-dependent HIV1 clade B isolate QH0692 infected in human TZM-bl cells assessed as reduction in virus infection incubated for 72 hrs by luciferase reporter gene based viral neutralization assay. The class given is functional, organism-based. The gist of the method: as §2

What is called IC90 is the point of the concentration-response curve where the effect stands at 90%. Turning to `Cc1nnc(C(C)C)n1N1CC2CCC(C1)N2CC[C@H](NC(=O)C1CCC(F)(F)CC1)c1ccccc1`, the IC90 is 20 to 1520 nM in data set [1]; 20 to 1520 nM in data set [3]; 20 to 1520 nM in data set [5]; 20 to 1520 nM in data set [7]; 20 to 1520 nM in data set [8]; greater than 10 µM in data set [9]. Further, the IC90 is 20 to 1520 nM in data set [10] and greater than 10 µM in [16]. In addition, the result in data set [2], in data set [4], in data set [6], in data set [12], in data set [13] and in data set [14] was Active. The outcome in data set [17] and in [18] was Active. Also, the Activity entry in the data set with TZM [11] and with TZM [15] was “Non-Toxic” each time.
In the case of `Cc1nnc(C(C)C)n1[C@@H]1C[C@H]2CC[C@@H](C1)N2CC[C@H](NC(=O)C1CCC(F)(F)CC1)c1ccccc1` [MARAVIROC], the Activity result in the data set with TZM [11] and in the data set on TZM [15] was “Non-Toxic” in each case.
Take `Cc1nnc(C(C)C)n1[C@H]1C[C@H]2CC[C@@H](C1)N2CC[C@H](NC(=O)C1CCC(F)(F)CC1)c1ccccc1` [MARAVIROC]: the IC90 in data set [1] was 80 to 470 nM; in data set [3], 80 to 470 nM; in [5], 80 to 470 nM; in [7] it was 80 to 470 nM; in data set [8], 80 to 470 nM; in data set [9] it was greater than 10 µM. For the same compound, the IC90 in data set [10] was 80 to 470 nM; in [16] it was greater than 10 µM. The result in [2], in [4], in data set [6], in [12], in data set [13] and in data set [14] was Active. Moreover, the outcome in [17] and in [18] was Active.
Take `Cc1nnc(C(C)C)n1N1CC2CCCC(C1)N2CC[C@H](NC(=O)C1CCC(F)(F)CC1)c1ccccc1`: the IC90 in data set [1] is 90 to 3540 nM; in data set [3] it was 90 to 3540 nM; in data set [5] it was 90 to 3540 nM; in [7], 90 to 3540 nM; in [8], 90 to 3540 nM; in data set [9], greater than 10 µM. The IC90 in data set [10] was 90 to 3540 nM; in data set [16], greater than 10 µM. The result in data set [2], in [4], in data set [6], in [12], in data set [13] and in data set [14] was Active. The outcome in data set [17] and in data set [18] was Active. For the same compound, the Activity result in the data set with TZM [11] and in the data set on TZM [15] was “Non-Toxic” throughout.

These data come from ChEMBL document CHEMBL4138064, “Diazabicyclo analogues of maraviroc: synthesis, modeling, NMR studies and antiviral activity” (Medchemcomm, 2017).
